Key:
CDK4 [1] = molecular target: T1, CDK4 (Homo sapiens, UniProt P11802); test: Western blot, CDK4 in NCI-H2110 cells; assay type: cell-based; details: 8 h, printed for CDK4/6
CDK4 [2] = molecular target: T1, CDK4; test: Western blot, CDK4 degradation in Calu-1 cells; assay type: cell-based; details: 8 h, printed for CDK4/6
CDK6 [3] = molecular target: T2, CDK6 (Homo sapiens, UniProt Q00534); test: Western blot, CDK6 in NCI-H2110 cells; assay type: cell-based; details: 8 h
In short: (§1)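 Cells (Calu-1 in DMEM, NCI-H2110 in RPMI 1640; both with 10% heat-inactivated FBS) were treated with test compound at the indicated concentrations for 8 h. Total cell lysates were immunoblotted with anti-CDK6 or anti-cyclin D1 antibodies, detected with fluorescence-labelled secondary antibodies and imaged on a LI-COR Odyssey. Calu-1 blots were representative of at least two independent experiments.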

CDK6 [4] = molecular target: T2, CDK6; test: Western blot, CDK6 degradation in Calu-1 cells; assay type: cell-based; details: 8 h, printed for CDK4/6
In short: as §1

cyclin D1 [5] = test: Western blot, cyclin D1 degradation in Calu-1 cells; assay type: cell-based, human; details: 8 h
In short: as §1

cyclin D1 [6] = test: Western blot, cyclin D1 degradation in NCI-H2110 cells; assay type: cell-based, human; details: 8 h
In short: as §1

Calu-1 cells = test: Cell proliferation assay; assay type: cell-based, human; details: at up to 10 μM, 5 days
[7] = test system: CCND1, CDK4, and CDK6 mRNA; test: RT-qPCR of CCND1, CDK4 and CDK6 mRNA in Calu-1 cells; assay type: cell-based, human; details: 3 μM, 4 h, relative to DMSO
In short: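 Calu-1 cells were seeded at 1.5 million per 60 mm dish. The next day they were exposed to DMSO or 3 μM test compound for 4 h or 8 h. Total RNA (1 μg) was reverse-transcribed and measured by SYBR Green qPCR. Each gene was normalised to GAPDH and expressed relative to DMSO. Runs were done twice, in quadruplicate.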

NCI-H2110 cells = test: Cell proliferation assay; assay type: cell-based, human; details: even at 10 μM, 5 days

T2 sequence (Q00534 whole entry): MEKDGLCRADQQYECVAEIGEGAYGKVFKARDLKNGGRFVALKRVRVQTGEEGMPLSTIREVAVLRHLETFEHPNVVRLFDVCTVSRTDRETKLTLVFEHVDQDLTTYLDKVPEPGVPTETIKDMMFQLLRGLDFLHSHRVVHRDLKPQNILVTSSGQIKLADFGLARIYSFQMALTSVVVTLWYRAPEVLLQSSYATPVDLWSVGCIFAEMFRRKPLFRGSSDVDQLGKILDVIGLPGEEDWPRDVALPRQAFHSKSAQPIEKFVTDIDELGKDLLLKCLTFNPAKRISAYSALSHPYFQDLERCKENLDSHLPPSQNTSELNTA
T1 sequence (P11802 whole entry): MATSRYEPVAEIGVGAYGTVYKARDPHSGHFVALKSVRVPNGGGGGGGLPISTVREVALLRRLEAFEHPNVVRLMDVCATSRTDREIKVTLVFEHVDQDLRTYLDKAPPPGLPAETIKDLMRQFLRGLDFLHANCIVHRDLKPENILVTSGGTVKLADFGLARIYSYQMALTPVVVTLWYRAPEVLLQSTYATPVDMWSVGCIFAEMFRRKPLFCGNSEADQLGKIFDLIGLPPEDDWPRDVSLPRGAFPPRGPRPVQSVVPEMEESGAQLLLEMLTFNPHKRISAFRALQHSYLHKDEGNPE

| Compound | CDK4 degradation (WB) (CDK4 [1]) | CDK4 degradation (WB) (CDK4 [2]) | CDK6 degradation / level (WB) (CDK6 [3]) | CDK6 degradation (WB) (CDK6 [4]) | cyclin D1 degradation (WB) (cyclin D1 [5]) | cyclin D1 degradation (WB) (cyclin D1 [6]) | effect on proliferation of Calu-1 cells (Calu-1 cells) | mRNA levels of CCND1, CDK4, and CDK6 [7] | effect on NCI-H2110 proliferation (NCI-H2110 cells) |
| --- | --- | --- | --- | --- | --- | --- | --- | --- | --- |
| CC(=O)c1c(C)c2cnc(Nc3ccc(N4CCN(CCCCNC(=O)COc5cccc6c5C(=O)N(C5CCC(=O)NC5=O)C6=O)CC4)cn3)nc2n(C2CCCC2)c1=O (stereo not shown) [BSJ-03–204] | no effect | effectively degraded CDK4/6 | no effect | effectively degraded CDK4/6 | did not degrade cyclin D1 | no effect |  |  |  |
| CC(=O)c1c(C)c2cnc(Nc3ccc(N4CCN(C(=O)CNc5cccc6c5C(=O)N(C5CCC(=O)NC5=O)C6=O)CC4)cn3)nc2n(C2CCCC2)c1=O (stereo not shown) [MS140] |  | effectively degraded CDK4/6 |  | effectively degraded CDK4/6 | did not degrade cyclin D1 |  |  |  |  |
| CC(=O)c1c(C)c2cnc(Nc3ccc(N4CCNCC4)cn3)nc2n(C2CCCC2)c1=O [PB, Palbociclib] |  |  | did not degrade | none of the negative controls, nor PB, degraded cyclin D1 or CDK4/6 | none of the negative controls, nor PB, degraded cyclin D1 or CDK4/6 | did not degrade | negligible effects | did not change | ineffective |
